ADAM17 inh: inhibits human ADAM17; P78536; recombinant ADAM17, EDANS/DABCYL FRET peptide cleavage; inhibition, % at 6.95 µM; actives 0.83% (n = 370,000); AID 720648;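 active = inhibition above the mean of compounds lying between control limits plus 3 SD, set per campaign, cut at about 8.5% in these data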
Arrestin-AP2 inh: human beta-arrestin and AP2 interaction inhibition; FITC-arrestin peptide / GST-AP2 beads, flow cytometry; AP2 beta2 appendage carries R879A mutation; inhibition, % at 10 µM; actives 0.31% (n = 340,000);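 active = inhibition above a set limit, near 3 SD of compounds lacking own fluorescence, cut at about 54% in these data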
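Material – AP2 appendage R879A on GSH beads · Buffer or medium – PBS with 0.05% Tween 20 and 0.1% BSA · Probe or stimulus – fluorescein-tagged arrestin peptide at 50 nM final · Incubation – compound with beads 12 min RT, then probe 1 h RT · Detection – high-throughput flow cytometry of beads, ex 488, em 535 nm · Evaluation – percent response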
CendR NRP1 mod: modulators of CendR peptide binding to human neuropilin-1 | O14786 | FAM-RPARPAR peptide binding to NRP-1, fluorescence polarization | inhibition, % at 25 µM | actives 0.85% (n = 360,000);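 active = inhibition or corrected inhibition above about 18%, plus a signal ratio from 0.5 to 1.5, limit read from the data, passing the limit was not always enough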
ADAM10 inh: ADAM10 inhibition, QFRET primary screen | O14672 | recombinant ADAM10, EDANS/DABCYL FRET peptide cleavage, 3 h | inhibition, % at 7 µM | actives 0.62% (n = 370,000);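 active = inhibition above a per-campaign cutoff equal to the mean of compounds falling between control-based bounds plus 3 SD, cut at about 20% in these data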
Target sequence (O14672 214-748 limits assumed): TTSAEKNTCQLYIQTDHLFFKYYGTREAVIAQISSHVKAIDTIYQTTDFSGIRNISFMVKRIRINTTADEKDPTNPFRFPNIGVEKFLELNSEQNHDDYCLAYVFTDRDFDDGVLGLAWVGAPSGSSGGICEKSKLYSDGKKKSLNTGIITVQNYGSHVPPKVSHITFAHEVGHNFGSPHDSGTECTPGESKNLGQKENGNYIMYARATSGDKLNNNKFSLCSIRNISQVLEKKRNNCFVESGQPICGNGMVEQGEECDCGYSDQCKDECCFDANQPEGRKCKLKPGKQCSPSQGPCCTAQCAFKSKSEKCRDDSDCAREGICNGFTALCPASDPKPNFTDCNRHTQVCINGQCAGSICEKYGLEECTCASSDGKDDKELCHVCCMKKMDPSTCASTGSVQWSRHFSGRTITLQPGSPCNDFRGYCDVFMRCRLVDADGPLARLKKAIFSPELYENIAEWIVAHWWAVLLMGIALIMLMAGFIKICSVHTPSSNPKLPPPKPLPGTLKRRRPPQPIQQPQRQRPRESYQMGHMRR
CaV13 ICDI inh: Disruptors of the CACNA1D IQ motif to Ca2+-dependent inactivation inhibitor domain association, primary screening, Förster resonance energy transfer in intact living …; AID 743397; HEK cells, CFP/YFP FRET ICDI-IQ, plate reader, 10 min; percent FRET-ratio fall versus neutral wells; inhibition, % at 12.3 µM; actives 0.098% (n = 340,000);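 active = mean replicate inhibition of at least 30% and at least 1% of replicates passing that level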
FAS TE block: FAS thioesterase (human) inhibition; recombinant FAS-TE, OMFH fluorogenic substrate, fluorescence endpoint; inhibition, % at 15 µM; actives 0.67% (n = 360,000);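 active = compounds whose normalised, plate-corrected inhibition of enzyme fluorescence in the single-dose primary screen is 50% or more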
ADAM10 confirm: human ADAM10 inhibition, confirmation; AID 743208; ADAM10 QFRET peptide cleavage, EDANS fluorescence; shares compounds with ADAM10 inh; inhibition, % at 6.95 µM; actives 1% (n = 2,100);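 active = inhibition above about 20% chosen separately for each screening run, limit read from the data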
ADAM17 counter: counter-screen for ADAM10 exosite inhibitors: inhibitors of human ADAM17; actives 0.5% (n = 2,100); shares compounds with ADAM10 inh; inhibition, % at 6.95 µM; ADAM17 QFRET peptide cleavage, EDANS fluorescence;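 active = mean triplicate inhibition above the solvent-only control wells' mean plus 3 SD, cut at about 12% in these data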
ADAM10 counter: ADAM10 inhibition, counter-screen for ADAM17 exosite hits. recombinant ADAM10, EDANS/DABCYL FRET peptide cleavage, 3 h. shares compounds with ADAM17 inh. actives 47% (n = 2,900). inhibition, % at 6.95 µM;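 active = mean inhibition over the triplicate runs exceeds the activity threshold set in the earlier primary screen, cut at about 20% in these data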
ADAM17 confirm: confirmation of inhibitors of human ADAM17; shares compounds with ADAM17 inh; recombinant ADAM17, EDANS/DABCYL QFRET peptide cleavage; inhibition, % at 6.95 µM; actives 65% (n = 2,900);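 active = mean inhibition across replicates above the hit cutoff set in the primary screen, cut at about 8.5% in these data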
A number is an active result; 0 = inactive; - = no result given. Hits are enriched below; roughly 2.9% of the tested compounds scored in any of these assays.

SMILES	ADAM17 inh	Arrestin-AP2 inh	CendR NRP1 mod	ADAM10 inh	CaV13 ICDI inh	FAS TE block	ADAM10 confirm	ADAM17 counter	ADAM10 counter	ADAM17 confirm
O=C(NC(NC(=S)Nc1cccc(Cl)c1)C(Cl)(Cl)Cl)OCc1ccccc1 (centres undefined)	10.3	0	0	28.4	-	0	0	0	35.0	20.2
CCN(c1ccccc1)S(=O)(=O)c1cc(C(=O)OC(C)C(=O)Nc2ccc3c(c2)OCCO3)ccc1C (centres undefined)	15.1	0	0	27.5	0	0	0	0	0	13.1
Cc1cc2c(nc1C)CCCN2Cc1ccccn1	0	-	-	0	0	-	-	-	-	-
Cc1ccc2c(c1)-c1c(cnn1CC(=O)NCCc1cccc(F)c1)CO2	0	-	-	0	-	-	-	-	-	-
CC(O)(c1ccc(F)c(F)c1)c1nc(-c2cccc(C(F)(F)F)c2)cs1 (centres undefined)	11.0	-	0	26.3	0	0	0	0	32.7	16.8
CN(NC(=O)c1ccccc1)C1=NS(=O)(=O)c2ccccc21	0	0	0	0	0	0	-	-	-	-
CCc1c(C#N)c(SCCC(=O)Nc2ccc(F)cc2)nc2c1C(=O)CC(C)(C)C2	10.0	0	0	31.3	0	0	0	0	33.0	13.2
Cc1nnc(SCC(=O)Nc2ccc(C(N)=O)cc2)n1-c1ccccc1	0	0	0	0	0	0	-	-	-	-
COc1cc(NC(=O)CSc2nc3[nH]ncc3c(=O)n2-c2ccc(Cl)cc2)cc(OC)c1	12	0	0	31	0	0	0	0	26	13
COc1ccc(C2CC(O)(c3ccccc3)Oc3c(C)ccc(C)c32)cc1 (centres undefined)	18.6	0	0	35.8	0	0	0	0	0	12.9
c1ccc(CCNc2nnnn2-c2ccccc2)cc1	0	0	0	0	0	0	-	-	-	-
CC(=O)Nc1cccc(-c2ccnc3c2CC(C)(C(=O)Nc2cccc(Oc4ccccc4)c2)O3)c1 (centres undefined)	9.6	-	0	25	0	0	0	0	20	15
Cc1cc(C)c(OCC(=O)Nc2cccc(NC(=O)c3ccco3)c2)c(Br)c1	0	0	0	21.0	-	0	0	0	-	-
CCOc1ccc(NC(=O)c2ccc3c(=O)n(-c4ccc(OC)cc4OC)c(=S)[nH]c3c2)cc1	0	0	0	23.7	0	0	0	0	-	-
Cc1nc2[nH]c(=S)[nH]c2c(=O)[nH]1	0	0	0	0	0	0	-	-	-	-
C=C[C@H]1C(C(=O)OCC)=CC[C@@H](c2ccccc2)N1S(=O)(=O)c1ccc(C)cc1	13	-	0	28	0	0	0	0	0	0
CCOC(=O)C1CCCN(C(=O)c2cccc(S(=O)(=O)N(Cc3ccccc3)c3ccccc3OC)c2)C1 (centres undefined)	14	0	0	30	0	0	0	0	25	12
Cc1cc(C)cc(NC(=S)N(Cc2ccc(Cl)cc2)Cc2ccc(C(=O)O)cc2)c1	0	0	0	0	0	0	-	-	-	-
CCn1c(CC(=O)Nc2ccc(Cl)cc2)nnc1SCC(=O)N1CCOCC1	0	0	0	0	0	0	-	-	-	-
C=CCc1cccc(CNc2nc3ccccc3n2CCC)c1O	14.0	0	0	34.7	0	0	0	0	41.5	23.4
COc1ccc2nc(-c3ccc(CN4CCC(c5nc6ccccc6[nH]5)CC4)cc3)c(-c3ccccc3)nc2c1	0	-	-	0	0	-	-	-	-	-
COc1ccc(NC(=O)Nc2ccc3c(c2)C(=O)N([C@@H](C)CO)C[C@@H](C)[C@@H](CN(C)S(=O)(=O)c2cccs2)O3)cc1	8.8	0	0	21	0	0	0	0	0	12
CCCCOC(=O)c1ccc(NC(=O)c2c(Cl)ccc(Cl)c2OC)cc1	9.3	0	0	22.2	0	0	0	0	22.0	13.6
O=C(C[C@H]1C[C@H](C(=O)N2CCOCC2)[C@@]2(CCC3CCCC3)c3[nH]c4cc(-c5ccco5)ccc4c3CCN2C1=O)NCCC1=CCCCC1	-	0	0	-	-	0	-	-	-	-
CCCCCCCCCCSc1n[nH]c(N)n1	19	0	0	45	0	0	0	0	0	10
SMILES	ADAM17 inh	Arrestin-AP2 inh	CendR NRP1 mod	ADAM10 inh	CaV13 ICDI inh	FAS TE block	ADAM10 confirm	ADAM17 counter	ADAM10 counter	ADAM17 confirm
C[C@@H]1CN([C@H](C)CO)C(=O)c2c(c3ccccc3n2C)-c2ccccc2CO[C@@H]1CN(C)C(=O)Nc1ccc2c(c1)OCO2	14	-	0	22	0	0	0	0	20	9.5
O=C(Cc1cccc(C(F)(F)F)c1)NCc1cccc(Cl)c1	0	0	0	0	0	0	-	-	-	-
CNc1ccc(-c2cccc(C#N)c2)cn1	0	-	0	0	0	0	-	-	-	-
O=C1NC[C@H](c2ccccc2)OC(=O)[C@H](Cc2ccc(F)cc2)CC/C=C/C[C@H]1CC(=O)N(CCO)Cc1ccccc1	16.9	0	0	24.1	0	0	0	0	21.8	10.7
CC1=C(C(=O)N2CCOCC2)CC(CC(=O)NCC2CCCCC2)C(=O)N1CCC1=CCCCC1 (centres undefined)	0	-	0	0	0	0	-	-	-	-
O=C(O)CN1C(=O)NC2NC(=O)NC21 (centres undefined)	0	0	0	0	0	0	-	-	-	-
O=S(=O)(c1ccc(Cl)cc1)N1CCC2(CC1)OCCO2	0	0	0	0	0	0	-	-	-	-
CCc1ccc(NC(=O)CO/N=C(\C)c2cc3ccccc3o2)cc1	13	0	0	24	0	0	0	0	0	13
CN(C)CCCNC(=O)C[C@@H]1CC[C@@H]2[C@H](COc3ccc(NC(=O)c4cccc(F)c4)cc3C(=O)N2C)O1	0	-	-	0	-	-	-	-	-	-
CC(N)c1csc(Nc2ccc(S(C)(=O)=O)cc2)n1 (centres undefined)	0	-	0	0	0	0	-	-	-	-
COc1ccc(C(=O)Nc2nc(-c3cccs3)cs2)cc1	10	0	0	21	0	0	0	0	0	0
